Assay results published in ChEMBL document CHEMBL4350958, “Rational Design of Short Peptide Variants by Using Kunitzin-RE, an Amphibian-Derived Bioactivity Peptide, for Acquired Potent Broad-Spectrum Antimicrobial and Improved Therapeutic Potential of Commensalism Coinfection of Pathogens” (J Med Chem, 2019).

How the values were obtained:
Candida albicans [1] = assay: Antifungal activity against Candida albicans cgmcc2.2086 measured after 48 hrs in presence of MgCl by broth microdilution method; assay type: functional; settings: cgmcc2.2086, 48 h
[2] = system: Staphylococcus epidermidis; assay: Bactericidal activity against Staphylococcus epidermidis ATCC 12228 incubated for 24 hrs followed by replating on agar plate and measured after overnight incubation; assay type: functional; settings: ATCC 12228, 24 h, read-out: MBC>99.9
Outline: (§1)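 Mid-log bacteria diluted in MHB to (0.5–1) × 10^5 CFU/mL and mixed 1:1 with peptide serially diluted in 0.2% BSA. After 24 h at 37 °C, 50 μL of each mixture was plated on agar and incubated overnight. MBC taken as the lowest concentration killing >99.9% of cells. At least three independent experiments, each with three technical replicates.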

[3] = Cytotoxicity against mouse RAW264.7 cells assessed as cell viability at 2 to 64 uM measured after 18 to 24 hrs by MTT assay relative to control; assay type: cell-based; settings: RAW264.7 cells, read-out: Activity
Outline: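 MTT assay: RAW264.7 cells seeded at 1.0–2.0×10^4 per well and exposed to peptide (2–64 µM) for 18–24 h at 37 °C in 5% CO2. MTT (0.5 mg/mL) added for 4 h, formazan dissolved in DMSO, read at 570 nm. At least three independent experiments with triplicate wells.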

Escherichia coli [4] = assay: Bactericidal activity against Escherichia coli ATCC 25922 incubated for 24 hrs followed by replating on agar plate and measured after overnight incubation; assay type: functional; settings: ATCC 25922, 24 h, read-out: MBC>99.9
Outline: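 After the 24 h, 37 °C MHB microdilution (0.5–1 × 10^5 CFU mL−1 inoculum, peptides diluted in 0.2% BSA), 50 μL from each well was plated on agar and incubated overnight. MBC was taken as the lowest concentration killing >99.9% of cells. Three or more independent experiments, each with triplicate technical replicates.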

Escherichia coli [5] = assay: Bactericidal activity against Escherichia coli K88 incubated for 24 hrs followed by replating on agar plate and measured after overnight incubation; assay type: functional; settings: K88, 24 h, read-out: MBC>99.9; outline: as §1
Staphylococcus aureus [6] = assay: Bactericidal activity against Staphylococcus aureus ATCC 29213 incubated for 24 hrs followed by replating on agar plate and measured after overnight incubation; assay type: functional; settings: ATCC 29213, 24 h, read-out: MBC>99.9
Outline: (§2)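 After the 24 h, 37 °C MHB microdilution MIC assay, 50 μL from each well was plated on agar and incubated overnight. MBC taken as lowest peptide concentration killing >99.9% of cells. At least three independent experiments, each with three technical replicates.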

Staphylococcus aureus [7] = assay: Antibacterial activity against methicillin-resistant Staphylococcus aureus ATCC 43300 measured after 24 hrs; assay type: functional; settings: ATCC 43300, 24 h
Outline: (§3)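 Broth microdilution modified from NCCLS. Mid-log bacteria at (0.5–1) × 10^5 CFU mL−1 in MHB, mixed with peptides serially diluted in 0.2% BSA. Incubated 24 h at 37 °C, read at A492. MIC taken as lowest concentration giving 95% growth inhibition. At least three independent experiments, each with three technical replicates.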

Escherichia coli [8] = assay: Bactericidal activity against Escherichia coli UB1005 incubated for 24 hrs followed by replating on agar plate and measured after overnight incubation; assay type: functional; settings: UB1005, 24 h, read-out: MBC>99.9; outline: as §1
Candida albicans [9] = assay: Antifungal activity against Candida albicans cgmcc2.2086 measured after 48 hrs in presence of CaCl by broth microdilution method; assay type: functional; settings: cgmcc2.2086, 48 h
[10] = Therapeutic index, ratio of MHC10 for hemolytic activity in human RBC to MIC95 against Staphylococcus epidermidis ATCC 12228; assay type: toxicity; settings: human red blood cells (erythrocytes), read-out: TI
Outline: (§4)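 Therapeutic index = MHC divided by MIC. MHC is the lowest concentration giving >10% lysis of human RBC (1 h, 37 °C, 1-128 µM, A576). MIC is 95% growth inhibition by broth microdilution: bacteria in MHB 24 h at 37 °C; Candida in MOPS-buffered RPMI 1640 at (0.5–1) × 10^3 CFU mL−1, 48 h at 28 °C.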

Candida albicans [11] = assay: Antifungal activity against Candida albicans cgmcc2.2086 measured after 48 hrs in presence of KCl by broth microdilution method; assay type: functional; settings: cgmcc2.2086, 48 h
Candida albicans [12] = assay: Antifungal activity against Candida albicans cgmcc2.2086 measured after 48 hrs by broth microdilution method; assay type: functional; settings: cgmcc2.2086, 48 h
Outline: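 Modified CLSI M27-A2 microdilution. Yeast colonies were diluted in MOPS-buffered RPMI 1640 to a final (0.5–1) × 10^3 CFU mL−1 and mixed with an equal volume of peptide serially diluted in 0.2% BSA. After 48 h at 28 °C, MIC was read at A492 as the lowest concentration inhibiting 95% of growth. At least three independent experiments, each with three technical replicates.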

Staphylococcus aureus [13] = assay: Bactericidal activity against methicillin-resistant Staphylococcus aureus ATCC 43300 incubated for 24 hrs followed by replating on agar plate and measured after overnight incubation; assay type: functional; settings: ATCC 43300, 24 h, read-out: MBC>99.9; outline: as §2
[14] = system: Staphylococcus epidermidis; assay: Antibacterial activity against Staphylococcus epidermidis ATCC 12228 measured after 24 hrs; assay type: functional; settings: ATCC 12228, 24 h
Outline: (§5)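 Broth microdilution adapted from NCCLS. Mid-log bacteria were diluted in MHB to a final (0.5–1) × 10^5 CFU mL−1. Peptides were serially diluted in 0.2% BSA and mixed with an equal volume of cells. After 24 h at 37 °C, MIC was read at A492 as the lowest concentration inhibiting 95% of growth. At least three independent experiments, each with three technical replicates.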

Staphylococcus aureus [15] = assay: Antibacterial activity against Staphylococcus aureus ATCC 25923 measured after 24 hrs; assay type: functional; settings: ATCC 25923, 24 h; outline: as §3
[16] = Therapeutic index, ratio of MHC10 for hemolytic activity in human RBC to MIC95 against methicillin-resistant Staphylococcus aureus ATCC 43300; assay type: toxicity; settings: human red blood cells (erythrocytes), read-out: TI; outline: as §4
Salmonella typhimurium [17] = assay: Bactericidal activity against Salmonella typhimurium C7731 incubated for 24 hrs followed by replating on agar plate and measured after overnight incubation; assay type: functional, Salmonella enterica subsp. enterica serovar Typhimurium; settings: Salmonella enterica, C7731, 24 h; read-out: MBC>99.9; outline: as §1
Escherichia coli [18] = assay: Antibacterial activity against Escherichia coli K99 measured after 24 hrs; assay type: functional; settings: K99, 24 h; outline: as §5
Staphylococcus aureus [19] = assay: Antibacterial activity against Staphylococcus aureus ATCC 29213 measured after 18 to 24 hrs in presence of NH4Cl; assay type: functional
Outline: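 MIC broth microdilution (MHB, 0.2% BSA peptide diluent, A492, 95% inhibition) run in the presence of physiological salts at final concentrations of 6 μM NH4Cl or 8 μM ZnCl2. Three independent assays, each with three technical replicates.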

Salmonella typhimurium [20] = assay: Antibacterial activity against Salmonella typhimurium ATCC 14028 measured after 24 hrs; assay type: functional, Salmonella enterica subsp. enterica serovar Typhimurium; settings: Salmonella enterica, ATCC 14028, 24 h; outline: as §5
Staphylococcus aureus [21] = assay: Antibacterial activity against Staphylococcus aureus ATCC 29213 measured after 18 to 24 hrs in presence of NaCl; assay type: functional
Escherichia coli [22] = assay: Antibacterial activity against Escherichia coli ATCC 25922 measured after 18 to 24 hrs in presence of MgCl2; assay type: functional
[23] = Therapeutic index, ratio of MHC10 for hemolytic activity in human RBC to MIC95 against Candida parapsilosis cgmcc2.3989; assay type: toxicity; settings: human red blood cells (erythrocytes), read-out: TI; outline: as §4

Substance: H-AARIILRARFR-NH2
- MIC95 (Candida albicans [1]): 32 µM
- MBC [2]: 4 µM
- viability at up to 64 µM [3]: 90 to 100%
- MBC (Escherichia coli [4]): 4 µM
- MBC (Escherichia coli [5]): 4 µM
- MBC (Staphylococcus aureus [6]): 8 µM
- MIC95 (Staphylococcus aureus [7]): 2 µM
- MBC (Escherichia coli [8]): 4 µM
- MIC95 (Candida albicans [9]): 64 µM
- selectivity ratio [10]: 90.5
- MIC95 (Candida albicans [11]): 16 µM
- MIC95 (Candida albicans [12]): 16 µM
- MBC (Staphylococcus aureus [13]): 4 µM
- MIC95 [14]: 2 µM
- MIC95 (Staphylococcus aureus [15]): 4 µM
- selectivity ratio [16]: 90.5
- MBC (Salmonella typhimurium [17]): 8 µM
- MIC95 (Escherichia coli [18]): 2 µM
- MIC95 (Staphylococcus aureus [19]): 4 µM
- MIC95 (Salmonella typhimurium [20]): 4 µM
- MIC95 (Staphylococcus aureus [21]): > 128 µM
- MIC95 (Escherichia coli [22]): 16 µM
- selectivity ratio [23]: 25.4

Substance: H-AARIILRFRFR-NH2
- MIC95 (Candida albicans [1]): 16 µM
- MBC [2]: 4 µM
- viability at up to 64 µM [3]: 90 to 100%
- MBC (Escherichia coli [4]): 8 µM
- MBC (Escherichia coli [5]): 8 µM
- MBC (Staphylococcus aureus [6]): 4 µM
- MIC95 (Staphylococcus aureus [7]): 2 µM
- MBC (Escherichia coli [8]): 8 µM
- MIC95 (Candida albicans [9]): 64 µM
- selectivity ratio [10]: 128
- MIC95 (Candida albicans [11]): 8 µM
- MIC95 (Candida albicans [12]): 8 µM
- MBC (Staphylococcus aureus [13]): 4 µM
- MIC95 [14]: 2 µM
- MIC95 (Staphylococcus aureus [15]): 2 µM
- selectivity ratio [16]: 128
- MBC (Salmonella typhimurium [17]): 8 µM
- MIC95 (Escherichia coli [18]): 2 µM
- MIC95 (Staphylococcus aureus [19]): 2 µM
- MIC95 (Salmonella typhimurium [20]): 4 µM
- MIC95 (Staphylococcus aureus [21]): 32 µM
- MIC95 (Escherichia coli [22]): 32 µM
- selectivity ratio [23]: 50.8

Substance: H-AARIILRGRFR-NH2
- MIC95 (Candida albicans [1]): > 128 µM
- MBC [2]: 16 µM
- viability at up to 64 µM [3]: 90 to 100%
- MBC (Escherichia coli [4]): 8 µM
- MBC (Escherichia coli [5]): 4 µM
- MBC (Staphylococcus aureus [6]): 8 µM
- MIC95 (Staphylococcus aureus [7]): 8 µM
- MBC (Escherichia coli [8]): 8 µM
- MIC95 (Candida albicans [9]): > 128 µM
- selectivity ratio [10]: 26.9
- MIC95 (Candida albicans [11]): 128 µM
- MIC95 (Candida albicans [12]): 128 µM
- MBC (Staphylococcus aureus [13]): 8 µM
- MIC95 [14]: 8 µM
- MIC95 (Staphylococcus aureus [15]): 16 µM
- selectivity ratio [16]: 26.9
- MBC (Salmonella typhimurium [17]): 16 µM
- MIC95 (Escherichia coli [18]): 2 µM
- MIC95 (Staphylococcus aureus [19]): 16 µM
- MIC95 (Salmonella typhimurium [20]): 4 µM
- MIC95 (Staphylococcus aureus [21]): > 128 µM
- MIC95 (Escherichia coli [22]): 16 µM
- selectivity ratio [23]: 5.04

Substance: H-AARIILRIRFR-NH2
- MIC95 (Candida albicans [1]): 16 µM
- MBC [2]: 4 µM
- viability at up to 64 µM [3]: 90 to 100%
- MBC (Escherichia coli [4]): 4 µM
- MBC (Escherichia coli [5]): 4 µM
- MBC (Staphylococcus aureus [6]): 4 µM
- MIC95 (Staphylococcus aureus [7]): 2 µM
- MBC (Escherichia coli [8]): 8 µM
- MIC95 (Candida albicans [9]): 64 µM
- selectivity ratio [10]: 64
- MIC95 (Candida albicans [11]): 8 µM
- MIC95 (Candida albicans [12]): 8 µM
- MBC (Staphylococcus aureus [13]): 4 µM
- MIC95 [14]: 2 µM
- MIC95 (Staphylococcus aureus [15]): 2 µM
- selectivity ratio [16]: 64
- MBC (Salmonella typhimurium [17]): 8 µM
- MIC95 (Escherichia coli [18]): 4 µM
- MIC95 (Staphylococcus aureus [19]): 2 µM
- MIC95 (Salmonella typhimurium [20]): 2 µM
- MIC95 (Staphylococcus aureus [21]): 8 µM
- MIC95 (Escherichia coli [22]): 16 µM
- selectivity ratio [23]: 25.4
